The text below walks through data of ChEMBL document CHEMBL5380787, “Optimized M24B Aminopeptidase Inhibitors for CARD8 Inflammasome Activation” (J Med Chem, 2023).

Test [1] deals with MV4-11. Kind of test: Cytotoxicity against CASP1 knockout human MV4-11 cells assessed as reduction in cell viability incubated for 24 hrs by celltiter-glo assay. The following applies: MV4-11, 24 h. The test is classed as functional, cell-based. An outline of the steps:
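MV4;11 cells (WT or CASP1−/−), grown in RPMI 1640 with 10% FBS at 37 °C, 5% CO2, plated 2000 cells/well, dosed by pintool across 100 μM to 15.2 nM in three-fold steps for 24 h. Viability by CellTiter-Glo luminescence after 2 min shaking and 10 min at 25 °C. IC50 as mean ± SEM of three biological replicates.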

The test system of test [2] is MV4-11. Kind of test: Induction of cell death in CARD8 knockout human MV4-11 cells assessed as increase in PI uptake at 6.25 uM incubated for 6 hrs by PI staining based fluorescence analysis. The test is classed as functional. An outline of the steps:
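PI flux assay. 2 × 10^4 MV4;11 (WT, CARD8−/− or CASP1−/−) or OCI-AML2 cells in RPMI were given compound at 6.25 μM plus PI at 10 μM final. Fluorescence (Ex/Em 535/617 nm) was read every 5 min at 37 °C for 6 h, baseline-corrected to DMSO and normalized to the maximum response. n = 3.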

Test [3] concerns OCI-AML2. The test can be described thus: Induction of cell death in human OCI-AML2 cells assessed as reduction in cell viability incubated for 24 hrs by celltiter-glo assay. The test is classed as functional, cell-based. The procedure, abridged:
(§1)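 OCI-AML2 cells, WT or CARD8−/−, were grown in RPMI 1640 with 10% FBS and plated at 2000 cells/well. Compound was added over a range of concentrations for 24 h, and viability was then read by CellTiter-Glo luminescence. Means ± SEM, n = 3.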

The subject of test [4] is OCI-AML2. The test can be described thus: Induction of cell death in CARD8 knockout human OCI-AML2 cells assessed as reduction in cell viability incubated for 24 hrs by celltiter-glo assay. The test is classed as functional, cell-based. An outline of the steps: as §1
In test [5] the test system is MV4-11. Kind of test: Induction of pyroptosis in human MV4-11 cells assessed as LDH release at 20 uM incubated for 24 hrs. The test is classed as functional, cell-based. An outline of the steps:
(§2)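 Cells (MV4;11, OCI-AML2 or THP-1; WT or the knockout named) plated at 5 × 10^5 cells/well and exposed to 20 μM compound for 24 h. LDH in the supernatant was measured relative to a Triton X-100 lysis control. For immunoblots, cells were washed in PBS, sonicated, protein-normalized, run on SDS-PAGE and probed for GSDMD cleavage. n = 3.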

The test system of test [6] is MV4-11. Kind of test: Induction of pyroptosis in CARD8 knockout human MV4-11 cells assessed as LDH release at 20 uM incubated for 24 hrs. The test is classed as functional, cell-based. The procedure, abridged: as §2
The test system of test [7] is THP-1. Kind of test: Induction of pyroptosis in human THP-1 cells assessed as LDH release at 20 uM incubated for 24 hrs. The test is classed as functional, cell-based. An outline of the steps: as §2
Test [8] deals with THP-1. The test can be described thus: Induction of pyroptosis in CARD8 knockout human THP-1 cells assessed as LDH release at 20 uM incubated for 24 hrs. The test is classed as functional, cell-based. The procedure, abridged:
as §2

In test [9] the test system is MV4-11. The test can be described thus: Induction of pyroptosis in human MV4-11 cells assessed as GSDMD cleavage at 20 uM incubated for 24 hrs by immunoblot analysis. The test is classed as functional, cell-based. An outline of the steps: as §2
Test [10] relates to MV4-11. The test can be described thus: Induction of pyroptosis in CARD8 knockout human MV4-11 cells assessed as GSDMD cleavage at 20 uM incubated for 24 hrs by immunoblot analysis. The test is classed as functional, cell-based. The procedure, abridged: as §2
A further test relates to T-cell. Kind of test: Induction of pyroptosis in human T cells expressing CARD8 assessed as GSDMD cleavage at 20 uM incubated for 24 hrs by immunoblot analysis. The test is classed as functional, cell-based. An outline of the steps: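 Resting human primary T cells (>90% purity) were thawed and cultured in RPMI-1640 with 10% FBS and 30 U/mL IL-2. They were exposed to 20 μM compound for 24 h, lysed, and immunoblotted for GSDMD cleavage.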

The next test relates to RAW264.7. The test can be described thus: Induction of pyroptosis in mouse RAW264.7 cells expressing NLRP1B allele 1 assessed as LDH release at 20 uM incubated for 24 hrs. The test is classed as functional, cell-based. The procedure, abridged: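 RAW264.7 cells, grown in DMEM with 10% FBS, plated at 5 × 10^5 cells/well and exposed to 20 μM compound for 24 h. Supernatant LDH was measured relative to a Triton X-100 lysis control; lysates were immunoblotted for GSDMD cleavage. n = 3.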

Test [11] deals with THP-1. Kind of test: Induction of pyroptosis in DPP8/9 knockout human THP-1 cells assessed as LDH release at 20 uM incubated for 24 hrs. The test is classed as functional, cell-based. An outline of the steps:
as §2

Another test deals with HEK-293T. Kind of test: Induction of pyroptosis in human HEK293T cells expressing CASP1 and GSDMD cotransfected with dTAG-CARD8ZUC and CARD8 FIIND S297A assessed as destabilization of DPP9-CARD8 ternary complex by measuring GSDMD clevage at 20 uM incubated for 6 hrs in presence of dTAG13 by immunoblot analysis. The test is classed as functional, cell-based.
For test [12], the system named is THP-1. The test can be described thus: Induction of pyroptosis in CARD8 knockout human THP-1 cells harboring dox-inducible […] E274R mutant assessed as cell death by measuring LDH release at 20 uM pretreated with doxycycline for 16 hrs followed by compound addition and measured after 6 hrs. The test is classed as functional, cell-based. An outline of the steps:
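CARD8−/− THP-1 cells carrying a doxycycline-inducible CARD8 E274R mutant were exposed or not to DOX at 100 ng/mL for 16 h. Compound was then added at 20 μM for 6 h, followed by LDH release and immunoblot analysis.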

The subject of test [13] is MV4-11. The test can be described thus: Cytotoxicity against human MV4-11 cells assessed as reduction in cell viability at 1 uM incubated for 24 hrs by celltiter-glo assay relative to control. The test is classed as functional. The procedure, abridged:
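Single-dose viability screen. MV4;11 or OCI-AML2 cells at 2000 cells/well were exposed to 1 μM compound for 24 h. Viability was read by CellTiter-Glo luminescence and expressed as percent inhibition. Values are means of three biological replicates.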

Another test deals with Xaa-Pro aminopeptidase 1 (Homo sapiens, UniProt Q9NQW7). The test can be described thus: Inhibition of 6-His tagged XPNPEP1 (unknown origin) expressed in Escherichia coli Rosetta DE3 cells using H-Lys(abz)-Pro-Pro-pNA as substrate at 20 uM incubated for 60 mins by fluorescence based analysis relative to control. An outline of the steps:
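His6-tagged XPNPEP1 was expressed in E. coli Rosetta DE3 (IPTG, 16 h, 37 °C) and purified on TALON resin. Enzyme at 3.5 nM was exposed to compound, then H-Lys(abz)-Pro-Pro-pNA was added at 100 μM final. Fluorescence (Ex/Em 320/410) was followed for 60 min. Single-point inhibition used 20 μM; IC50 as mean ± SEM of three biological replicates.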

Test [14] relates to THP-1. The test can be described thus: Induction of pyroptosis in PEPD knockout human THP-1 cells assessed as GSDMD clevage at 20 uM incubated for 24 hrs by immunoblot analysis. The test is classed as functional, cell-based. The procedure, abridged:
as §2

Test [15] relates to THP-1. The test can be described thus: Induction of pyroptosis in XPNPEP1 knockout human THP-1 cells assessed as LDH release at 20 uM incubated for 24 hrs. The test is classed as functional, cell-based. The procedure, abridged: as §2
Test [16] concerns THP-1. Kind of test: Induction of pyroptosis in XPNPEP1 knockout human THP-1 cells assessed as GSDMD clevage at 20 uM incubated for 24 hrs by immunoblot analysis. The test is classed as functional, cell-based. An outline of the steps:
as §2

Test [17] relates to THP-1. Kind of test: Induction of pyroptosis in PEPD/XPNPEP1 knockout human THP-1 cells assessed as LDH release at 20 uM incubated for 24 hrs. The test is classed as functional, cell-based. An outline of the steps:
as §2

The test system of test [18] is THP-1. The test can be described thus: Induction of pyroptosis in PEPD/XPNPEP1 knockout human THP-1 cells assessed as GSDMD clevage at 20 uM incubated for 24 hrs by immunoblot analysis. The test is classed as functional, cell-based. The procedure, abridged:
as §2

Active and inactive are the calls of the source. No cut-off for these calls is given here. Some results are limits rather than exact numbers.

Sequence of Xaa-Pro aminopeptidase 1 (Q9NQW7 whole entry): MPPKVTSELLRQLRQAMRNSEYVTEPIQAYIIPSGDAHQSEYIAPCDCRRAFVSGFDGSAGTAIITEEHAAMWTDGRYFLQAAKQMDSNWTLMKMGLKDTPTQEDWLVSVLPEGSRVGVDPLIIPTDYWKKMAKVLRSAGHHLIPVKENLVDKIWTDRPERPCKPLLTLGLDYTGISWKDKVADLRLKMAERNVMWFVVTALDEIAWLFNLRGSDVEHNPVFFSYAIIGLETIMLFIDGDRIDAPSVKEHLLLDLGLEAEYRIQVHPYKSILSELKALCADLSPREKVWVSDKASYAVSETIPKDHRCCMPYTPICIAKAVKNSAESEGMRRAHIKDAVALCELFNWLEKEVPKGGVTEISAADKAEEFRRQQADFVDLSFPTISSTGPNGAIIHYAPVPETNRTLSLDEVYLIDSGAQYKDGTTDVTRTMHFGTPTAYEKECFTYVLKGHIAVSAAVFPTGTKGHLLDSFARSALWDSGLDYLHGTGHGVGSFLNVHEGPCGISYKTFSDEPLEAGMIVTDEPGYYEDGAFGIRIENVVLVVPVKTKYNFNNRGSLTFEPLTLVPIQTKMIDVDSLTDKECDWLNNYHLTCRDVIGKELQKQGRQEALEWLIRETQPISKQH

On to `COC(=O)[C@@H]1CCCN1C(=O)[C@@H](O)[C@H](N)CC(C)C`, for which, in the test on MV4-11 [1], the IC50 is over 100 µM. Further, the outcome in the test with MV4-11 [2], with OCI-AML2 [4], with MV4-11 [6], with THP-1 [8], with MV4-11 [10] and in the test on RAW264.7 was inactive. For the same molecule, the outcome with THP-1 [11], in the test on THP-1 [12], with THP-1 [17] and in the test on THP-1 [18] was inactive. Moreover, the outcome with OCI-AML2 [3], with MV4-11 [5], in the test on THP-1 [7], in the test on MV4-11 [9], in the test on T-cell and with HEK-293T was Active. Further, the result in the test on THP-1 [14], with THP-1 [15] and in the test with THP-1 [16] was Active. The Activity in the test on MV4-11 [13] came out at 72%. Further, on Xaa-Pro aminopeptidase 1, the inhibition was determined as 96%.

For `COC(=O)[C@H](CC(C)C)NC(=O)[C@@H]1CCCN1C(=O)[C@@H](O)[C@H](N)CC(C)C`, the IC50 in the test on MV4-11 [1] is over 20 µM. Besides, the outcome with MV4-11 [2], in the test with OCI-AML2 [4], with MV4-11 [6], in the test with THP-1 [8], in the test on MV4-11 [10] and in the test on RAW264.7 was inactive. Besides, the result in the test with THP-1 [11], with THP-1 [12], with THP-1 [17] and in the test on THP-1 [18] was inactive. In addition, the outcome in the test with OCI-AML2 [3], with MV4-11 [5], in the test with THP-1 [7], in the test with MV4-11 [9], in the test with T-cell and in the test on HEK-293T was Active. Besides, the outcome in the test with THP-1 [14], in the test on THP-1 [15] and in the test with THP-1 [16] was Active. Besides, in the test with MV4-11 [13], the Activity came out at 45%. The molecule also displayed an inhibition at Xaa-Pro aminopeptidase 1 of 74%.
